High-throughput results deposited in PubChem by several laboratories.
aSyn UTR inh: 5' untranslated region of α-synuclein, MLPCN primary screen | alpha-synuclein 5'UTR reporter, inhibitor activity | inhibition, % (tested at 7.5 µM) | 300,000 compounds, 0.82% hits | AID 1813; in the data active = inhibition above about 60%;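 note: H4 neuroglioblastoma cells stably carrying SNCA 5'UTR luciferase fusion; 0% = DMSO wells and 100% = positive control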
697 NFkB inh: lowers PMA/ionomycin-induced NF-kB signal in 697 B cells | 697 B-cell NF-kB luciferase reporter, 16 h | inhibition, % at 4 µM | 330,000 compounds, 0.33% hits; in the data active = inhibition above about 35%
Jurkat NFkB inh: inhibitors of the PMA/ionomycin-induced NF-kB reporter in Jurkat cells | PMA/ionomycin-induced NF-kB luciferase reporter, luminescence | inhibition, % at 4 µM | 330,000 compounds, 0.53% hits; in the data active = inhibition above about 50%
VIM-2 inh: inhibitors of Pseudomonas aeruginosa VIM-2 metallo-beta-lactamase | purified VIM-2, nitrocefin hydrolysis, epi-absorbance fluorescence | inhibition, % at 5.6 µM | 290,000 compounds, 0.89% hits | AID 1527;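 active = inhibition above the mean of all tested compounds plus 3 SD, cutoff set per screening run, cut at about 7.5% in these data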;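 note: red hydrolysis product quenches plate fluorescence so inhibitors raise well fluorescence; 0% = enzyme with DMSO and 100% = DMSO without enzyme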
IMP-1 inh-1: blocks Pseudomonas aeruginosa IMP-1 metallo-beta-lactamase. purified IMP-1, nitrocefin hydrolysis, epi-absorbance fluorescence. inhibition, % at 5.6 µM. 290,000 compounds, 0.45% hits. AID 1556;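 active = inhibition above the mean plus 3 SD of all compounds in the same screening run, cut at about 4.5% in these data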;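 note: 0% = IMP-1 with DMSO and 100% = DMSO wells lacking enzyme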
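Material – recombinant IMP-1 enzyme, purified · Amount – IMP-1 0.2 nM before substrate addition · Medium – HEPES buffer pH 7.1 with ZnSO4 and Brij 35 · Timing – 25 °C, 15 min preincubation, 25 min reaction · Measured by – plate fluorescence quenching by hydrolysis product, ex 480/em 530 nm · Read-out – percent enzyme inhibition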
Mdm2-MdmX inh: inhibitors of human Mdm2/MdmX interaction | AID 485346 | SaOS-2 split-luciferase Mdm2/MdmX complementation, luminescence | inhibition, % at 8 µM | 330,000 compounds, 3% hits | O15151+Q00987;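 active = inhibition of at least 50% at 8 µM in the primary screen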
Target sequence (O15151 whole entry, looked up): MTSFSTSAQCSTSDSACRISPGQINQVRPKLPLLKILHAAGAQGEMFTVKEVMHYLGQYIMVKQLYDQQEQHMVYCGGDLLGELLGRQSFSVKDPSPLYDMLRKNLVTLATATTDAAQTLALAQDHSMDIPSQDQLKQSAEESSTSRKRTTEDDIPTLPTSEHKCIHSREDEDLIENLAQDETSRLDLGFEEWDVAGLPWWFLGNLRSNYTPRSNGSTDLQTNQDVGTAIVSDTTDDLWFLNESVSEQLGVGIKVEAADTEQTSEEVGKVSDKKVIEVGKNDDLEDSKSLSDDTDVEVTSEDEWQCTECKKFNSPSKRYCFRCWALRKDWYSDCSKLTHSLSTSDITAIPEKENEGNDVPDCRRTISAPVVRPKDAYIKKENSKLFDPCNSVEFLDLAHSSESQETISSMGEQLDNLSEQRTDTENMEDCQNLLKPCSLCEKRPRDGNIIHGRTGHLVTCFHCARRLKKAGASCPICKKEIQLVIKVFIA
Target sequence (Q00987 whole entry, looked up): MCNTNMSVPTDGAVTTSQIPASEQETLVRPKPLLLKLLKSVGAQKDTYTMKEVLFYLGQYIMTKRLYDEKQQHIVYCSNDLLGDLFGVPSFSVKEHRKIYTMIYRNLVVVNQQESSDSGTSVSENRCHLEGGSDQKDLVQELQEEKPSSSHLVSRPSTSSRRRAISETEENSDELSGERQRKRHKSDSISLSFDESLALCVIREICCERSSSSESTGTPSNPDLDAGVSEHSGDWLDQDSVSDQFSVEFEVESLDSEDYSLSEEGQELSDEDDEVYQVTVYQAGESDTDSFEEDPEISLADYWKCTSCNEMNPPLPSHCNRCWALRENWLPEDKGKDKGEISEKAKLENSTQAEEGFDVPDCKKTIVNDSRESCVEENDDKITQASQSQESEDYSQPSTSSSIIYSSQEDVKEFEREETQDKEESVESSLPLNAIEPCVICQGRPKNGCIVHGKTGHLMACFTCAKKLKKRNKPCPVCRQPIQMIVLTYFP
IMP-1 inh-2: IMP-1 inhibition, counter-screen for VIM-2 inhibitors | shares compounds with VIM-2 inh | purified IMP-1, nitrocefin hydrolysis, epi-absorbance fluorescence | inhibition, % at 5.6 µM | 1,300 tested, under 10 active; call rule not given here;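 note: 0% = enzyme with vehicle and 100% = vehicle without enzyme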
VIM-2 FRET ctr: counter-screen for VIM-2 inhibitors: epi-absorbance artifacts via FRET | inhibition, % at 5.6 µM | shares compounds with VIM-2 inh | 1,300 compounds, 23% hits | purified VIM-2, CCF2 FRET substrate hydrolysis;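 active = inhibition above the mean of all tested compounds plus 3 SD, cut at about 19% in these data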;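 note: 0% = VIM-2 plus DMSO and 100% = no enzyme wells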
TEM-1 counter: TEM-1 inhibition, counter-screen for VIM-2 inhibitors; shares compounds with VIM-2 inh; Purified TEM-1, nitrocefin hydrolysis, epi-absorbance fluorescence; 1,300 compounds, 3% hits; inhibition, % at 5.6 µM;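 active = inhibition above that campaign's mean inhibition plus 3 SD, cut at about 0.46% in these data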;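 note: 0% = TEM-1 with DMSO and 100% = TEM-1 with 100 µM potassium clavulanate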
VIM-2 inh conf: confirmation of P. aeruginosa VIM-2 metallo-beta-lactamase inhibitors; AID 2187; 1,300 compounds, 96% hits; shares compounds with VIM-2 inh; purified VIM-2, nitrocefin hydrolysis, epi-absorbance; inhibition, % at 5.6 µM;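 active = inhibition of the VIM-2 beta-lactamase enzyme above about 11% from the earlier first-round screen, limit read from the data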;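 note: 0% = VIM-2 with DMSO and 100% = buffer wells without enzyme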
* marks the source's active call; other numbers are inactive results; · = not tested or not shown. Rows were chosen to be rich in hits. Some 4.7% of all compounds tested hit in one or more screens of this group.

SMILES | aSyn UTR inh | 697 NFkB inh | Jurkat NFkB inh | VIM-2 inh | IMP-1 inh-1 | Mdm2-MdmX inh | IMP-1 inh-2 | VIM-2 FRET ctr | TEM-1 counter | VIM-2 inh conf
Cc1cccc(-n2c(CCn3nc(C)c([N+](=O)[O-])c3C)n[nH]c2=S)c1 | 7.3 | 22.3 | 6.5 | 17.4* | -5.1 | 14.4 | -3.6 | 46.4* | -7.4 | 30.2*
Cc1ccccc1NC(=O)CN(C)S(=O)(=O)c1ccc(-c2ccc(=O)[nH]n2)s1 | 18.3 | -17.7 | -17.3 | 0.8 | 0.6 | 6.4 | · | · | · | ·
Cc1ccc(-c2ccc(/C=N/n3cnnc3)o2)cc1Cl | 12.4 | -14.6 | -20.9 | 21.4* | -3.6 | -35.4 | -3.8 | -8.9 | -7.1 | 44.5*
CN(c1ccccc1)S(=O)(=O)c1ccc(Cl)c(C(=O)Nc2ccncc2)c1 | · | -32.2 | 1.8 | · | · | 31.2 | · | · | · | ·
COC(=O)c1[nH]c2cc(C)ccc2c1NC(=O)CN1CCCc2ccccc21 | -55.5 | -28.4 | -19.8 | 1.4 | 1.1 | 25.8 | · | · | · | ·
CN(C)S(=O)(=O)c1cc(NC(=O)c2cc(=O)[nH]c3ccccc23)ccc1Cl | 23.8 | 7.3 | -0.1 | -1.3 | -1.4 | 3.0 | · | · | · | ·
Cc1cc(C)c2c(c1)c1nnc(SCCN3CCCCC3)nc1n2C | -25.7 | 9.7 | -1.3 | 23.0* | 0.6 | 29.4 | -3.0 | 1.4 | -5.6 | 33.1*
Cc1cc(-c2nn3c(-c4ccccc4)nnc3s2)c2ccccc2n1 | -15.1 | -9.4 | -0.8 | 12.7* | -3.9 | 9.8 | -2.6 | 10.3 | -3.9 | 35.4*
O=C(Cc1ccc(S(=O)(=O)N2CCOCC2)s1)NCC(=O)Nc1ccccc1Br | 8.8 | 18.6 | 11.5 | · | · | 8.0 | · | · | · | ·
CCc1cc(=O)oc2c(C)c(OCC(=O)NCCCn3ccnc3)ccc12 | 7.9 | -2.1 | -3.0 | 23.1* | -0.1 | 0.9 | -2.7 | -1.4 | -7.4 | 34.0*
CCn1c2c(c(=N)c3c1CCC3)CCCC2 | -6.7 | -8.7 | 41.3 | -2.3 | -1.6 | 38.5 | · | · | · | ·
Cc1c(Cl)c([N+](=O)[O-])nn1CC(=O)N1CCN(C23CC4CC(CC(C4)C2)C3)CC1 | 5.6 | 0.5 | 17.5 | 0.9 | -0.6 | 19.7 | · | · | · | ·
Fc1ccccc1-c1n[nH]c(=S)n1CC1CCCO1 (stereo unspecified) | -15.7 | 0.1 | -15.1 | 35.2* | -2.5 | 11.5 | -3.5 | 60.6* | -5.8 | 44.3*
O=C(C1CCN(c2ncnc3c2sc2cccc(F)c23)CC1)N1CCCC1 | -9.6 | 17.7 | 3.5 | 12.9* | -3.7 | 2.3 | -2.0 | 2.7 | -7.4 | 26.9*
Cc1nn(-c2ccc(F)cc2)c2nc(N)c(C#N)c(-c3cccs3)c12 | 36.3 | -55.5 | -25.5 | -1.8 | -3.2 | 41.2 | · | · | · | ·
Cc1nnc(N2CCC(C(=O)N3CCCCC3)CC2)c2nn(-c3ccc(Cl)cc3)c(C)c12 | 27.2 | 3.6 | 38.4 | 1.9 | 1.4 | 38.4 | · | · | · | ·
N#Cc1cc2c(=O)n3ccccc3nc2n(CCCn2ccnc2)c1=N | -2.9 | 18.0 | 18.0 | 45.1* | -0.2 | -0.4 | -1.9 | -10.1 | -2.8 | 78.2*
COCCNC(=O)c1cc2c(=O)n(C)c3ccccc3c2n1C | -10.4 | 15.8 | -2.0 | 14.0* | -4.3 | 18.6 | -3.0 | 2.1 | -6.9 | 22.2*
Cn1c2ccccc2c2nnc(SCC(=O)Nc3cccc(O)c3)nc21 | -1.1 | 14.1 | -6.0 | 20.4* | -2.4 | 28.2 | -2.3 | 3.5 | -8.3 | 27.4*
CC(=O)c1ccc2c(c1)c(C#N)c1ccccc1[n+]2[O-] | -36.9 | 0.7 | -24.4 | 24.0* | 2.2 | -6.5 | -2.1 | 2.7 | 2.7* | 28.1*
CC(=O)c1ccc(OCC(=O)OCC(=O)N(CC(C)C)c2c(N)n(Cc3ccccc3)c(=O)[nH]c2=O)cc1 | · | 3.1 | -6.0 | · | · | -5.6 | · | · | · | ·
C=CCOc1ccc(/C=C/C(=O)OCC(=O)N2CCCc3ccccc32)cc1 | 4.3 | -11.5 | -0.1 | · | · | 21.8 | · | · | · | ·
Cc1ccc(-c2nn3c(C)nnc3c3ccccc23)cc1S(=O)(=O)NCCO | 9.0 | 18.1 | -4.9 | 29.8* | -3.7 | 38.3 | -3.2 | 3.3 | -5.9 | 37.4*
COc1cc(OC)c2c(=O)c(OC)c(-c3ccc(OC)c(OC)c3)oc2c1 | 11.9 | -15.6 | -26.4 | 16.1* | -2.0 | 13.7 | -1.6 | -6.0 | -2.6 | 35.2*
CCOc1ccc(C(=O)Nc2ccc(N3CCN(C)CC3)cc2)cc1[N+](=O)[O-] | 0.7 | 17.3 | 0.4 | 30.1* | -2.9 | 17.1 | -2.4 | -2.5 | -6.6 | 58.3*
SMILES | aSyn UTR inh | 697 NFkB inh | Jurkat NFkB inh | VIM-2 inh | IMP-1 inh-1 | Mdm2-MdmX inh | IMP-1 inh-2 | VIM-2 FRET ctr | TEM-1 counter | VIM-2 inh conf
Cc1ccnc(N2C(=O)c3ccccc3C2=O)c1 | 10.8 | -2.7 | 3.1 | -0.4 | 0.3 | -17.2 | · | · | · | ·
CCN(CC)S(=O)(=O)c1cc(NC(=O)c2ccc3c(c2)NC(=O)C(C)S3)ccc1C (stereo unspecified) | · | -4.6 | 11.4 | · | · | 26.7 | · | · | · | ·
CCN(CC)CCNC(=O)c1cc2c(=O)n(C)c3ccccc3c2n1C | -23.9 | 10.4 | -26.8 | 19.6* | -3.8 | 21.3 | -2.6 | 1.9 | -5.0 | 30.8*
Cc1ccc(/C=C/c2ccc3cccc(O)c3n2)s1 | 7.3 | -62.9 | -64.5 | -1.1 | -2.5 | -96.8 | · | · | · | ·
CN1CCN(c2ccc([N+](=O)[O-])cc2C(=O)N2CCOCC2)CC1 | 0.6 | -4.5 | -8.7 | -1.9 | -1.6 | -9.0 | · | · | · | ·
Cc1c(OCC(=O)NCC(O)c2ccccc2)ccc2c(-c3ccccc3)cc(=O)oc12 (stereo unspecified) | 42.2 | 22.6 | 1.4 | 12.6* | -2.9 | 15.7 | -2.2 | -0.4 | -7.0 | 26.3*
COc1cc(OC)c(-c2nn3c(-c4ccco4)nnc3s2)cc1OC | · | · | · | 35.8* | 4.0 | · | -2.4 | -4.9 | -3.8 | 42.1*
O=C(CCn1cnc2ccccc21)N=Nc1c(O)[nH]c2ccccc12 | 11.8 | 11.1 | 11.6 | 35.9* | -4.0 | -7.2 | -4.6 | -8.2 | -6.6 | 53.5*
O=[N+]([O-])c1ccccc1Nc1nc(-c2cccnc2)cs1 | -91.1 | -61.5 | -37.4 | 15.6* | -3.6 | -25.6 | -3.5 | -3.2 | -9.7 | 27.2*
CCN1CCN(C(=O)CSc2cc(=O)n(C)c3ccccc23)CC1 | 2.9 | 13.6 | 8.3 | 36.9* | -2.7 | 39.3 | -2.1 | -1.8 | -4.5 | 56.4*
CN1CCN(c2ccc(C(=O)c3ccc(F)cc3)cc2)CC1 | -133.0 | -73.3 | -77.9 | 24.2* | -1.0 | -91.8 | -2.3 | -2.4 | -6.0 | 39.9*
Cn1cncc1C#Cc1ccc2c(=O)c3ccccc3oc2c1 | · | -99.5 | 9.9 | · | · | -28.5 | · | · | · | ·
